The values that follow come from publication PMC4062594 (Nature chemical biology, 2014).

Structures are written as SMILES. Entries after “also recorded” stand apart in the source; their conditions may differ.

For series [1], the target named is T1, PTP1B1-321 (Homo sapiens, UniProt P18031).
T1 sequence (P18031 1-321): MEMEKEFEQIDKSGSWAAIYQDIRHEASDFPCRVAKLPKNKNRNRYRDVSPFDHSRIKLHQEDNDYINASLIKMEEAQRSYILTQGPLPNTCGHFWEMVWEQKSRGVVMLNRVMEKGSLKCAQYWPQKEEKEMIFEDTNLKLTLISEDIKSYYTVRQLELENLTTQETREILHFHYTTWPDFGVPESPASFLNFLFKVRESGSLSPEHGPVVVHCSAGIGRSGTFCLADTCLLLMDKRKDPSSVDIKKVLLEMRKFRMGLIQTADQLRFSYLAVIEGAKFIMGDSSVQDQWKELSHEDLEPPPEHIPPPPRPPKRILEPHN
Nature of the series: PTP assay with DiFMUP substrate. Type of series: biochemical.

Another series has as its system MCF10A-NeuNT cells. Nature of the series: Cell migration with PTP1B knock-down and re-expression. Type of series: cell-based. In a few lines:
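MCF10A-NeuNT cells carried doxycycline-inducible control or PTP1B shRNA miRs; doxycycline (500 ng/mL) was added 12 h after seeding and refreshed every 12 h. Cells were transfected 24 h with wild type or L192A/S372P PTP1B, then left untreated or given test compound (1 or 2 μM). Cells were run in Matrigel invasion chambers (8.0 μm pores) for 24–48 h, and migrated cells were Giemsa-stained and counted. Three experiments, in duplicate.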

Series [2] deals with tyrosine phosphorylation-dependent signaling in tumors. Nature of the series: Immunoblotting of tumor lysates from NDL2 mice. Type of series: in vivo. The settings on record: tumor samples from treated NDL2 animals. The method, boiled down:
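Tumours from treated NDL2 mice were dissected free of connective tissue, ground under liquid nitrogen and lysed 30 min on ice. Lysis buffer: HEPES pH 7.4, glycerol, Triton X-100, NaCl, EGTA, 1 mM orthovanadate, 20 mM NaF, protease inhibitors. Lysates were cleared at 12,000 x g, 15 min, 4 °C. Lysate (20 μg) was blotted with anti-phosphotyrosine (4G10), anti-p62DOK and anti-phospho-Erk, then stripped and reprobed with total-protein antibodies.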

For series [3], the target named is T2, PTP1B in tumor lysates from NDL2 mice (Mus musculus, UniProt P35821).
T2 sequence (P35821 1-432): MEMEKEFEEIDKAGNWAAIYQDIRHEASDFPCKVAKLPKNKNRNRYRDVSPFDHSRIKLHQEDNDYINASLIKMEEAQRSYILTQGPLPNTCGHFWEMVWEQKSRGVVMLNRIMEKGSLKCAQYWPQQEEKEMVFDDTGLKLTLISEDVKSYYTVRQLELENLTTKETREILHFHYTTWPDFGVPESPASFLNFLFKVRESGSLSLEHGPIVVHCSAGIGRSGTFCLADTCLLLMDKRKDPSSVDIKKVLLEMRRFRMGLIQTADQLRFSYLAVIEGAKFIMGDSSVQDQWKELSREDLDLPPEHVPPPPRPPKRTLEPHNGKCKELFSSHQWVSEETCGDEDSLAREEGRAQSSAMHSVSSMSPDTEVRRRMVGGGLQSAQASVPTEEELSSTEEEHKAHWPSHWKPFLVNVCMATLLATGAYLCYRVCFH
Nature of the series: Binding assay with bead-immobilized compound in tumor lysates. The settings on record: confirmed by immunoblotting. The method, boiled down:
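Test compound was coupled through its primary amine to NHS-activated magnetic beads (1 mM, 100 mM triethylamine, 8 h, 4°C), and free NHS groups were blocked with 0.8 M aminoethanol. Beads were incubated with 0–1 mg NDL2 tumour lysate protein and washed. Bound protein was eluted by heat in SDS sample buffer, run on 10% SDS-PAGE and identified by immunoblotting. Beads carrying a related amine compound served as negative control.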

In a further series the target is T3, CFP-PTP1B1-321-YFP (Homo sapiens, UniProt P18031).
T3 sequence (P18031 1-321): T1 sequence (P18031 1-321)
Nature of the series: Intramolecular FRET titration. Type of series: binding. To be noted: excitation at 440 nm, 0–5 μM MSI-1436.

The subject of series [4] is NDL2 mammary tumors and lung metastasis. Nature of the series: NDL2 transgenic mouse model of breast cancer. Type of series: in vivo. In a few lines:
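NDL2 mice with palpable tumours were randomised to saline or test compound (5 or 10 mg/kg, 100 μl) i.p. every third day for 45 days, using freshly prepared solutions. Animals were killed after 45 d, and tumours were removed, counted and weighed. Whole lungs were sectioned, H&E-stained and scored for metastases. Groups had six animals; Student t-test was used.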

The subject of series [5] is PTP1B V370, S372 and R373 to alanine. Nature of the series: PTP assay, alanine point mutants. Type of series: biochemical, human. To be noted: data not shown.
Series [6] deals with T1, PTP1B1-321. Nature of the series: Binding of recombinant protein to bead-immobilized compound. The settings on record: in vitro. In a few lines: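 Beads were washed in the same buffer plus 0.01% NP-40 and 1% glycerol, then heat-eluted in SDS sample buffer. Eluates were run on 10% SDS-PAGE and stained with Coomassie or silver.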
The subject of series [7] is panel of breast cancer cells. Nature of the series: Cell proliferation assay. Type of series: cell-based. The method, boiled down:
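Cells (1 × 10^4) per well were grown 12–96 hours in growth medium without or with test compound (2 and 5 μM). Proliferation was read by CellTiter-Glo luminescence.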

A further series deals with BT-474 cells. Nature of the series: Cell migration assay. Type of series: cell-based. The settings on record: HER2-positive, MSI-1436 5 µM.
The conditions of series [8]: patients; cited from earlier work.
The next series has as its target T4, PTP1B1-405 (Homo sapiens, UniProt P18031).
T4 sequence (P18031 1-405): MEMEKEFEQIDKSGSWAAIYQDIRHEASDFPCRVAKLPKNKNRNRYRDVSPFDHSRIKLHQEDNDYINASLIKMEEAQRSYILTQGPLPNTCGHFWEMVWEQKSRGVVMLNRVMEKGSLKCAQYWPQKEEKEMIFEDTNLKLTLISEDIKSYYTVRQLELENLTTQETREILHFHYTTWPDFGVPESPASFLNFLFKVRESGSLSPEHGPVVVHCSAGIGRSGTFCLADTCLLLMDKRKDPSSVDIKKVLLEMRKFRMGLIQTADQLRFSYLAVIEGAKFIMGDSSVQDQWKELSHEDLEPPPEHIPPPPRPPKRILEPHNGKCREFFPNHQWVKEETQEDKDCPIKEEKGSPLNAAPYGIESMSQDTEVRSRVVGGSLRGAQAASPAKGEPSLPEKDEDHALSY
Nature of the series: Limited proteolysis with trypsin. To be noted: saturating concentrations of MSI-1436 (5 μM).

The mark [9] stands for this setting: 5 mg/kg intraperitoneally every third day, relative to control.

As to `CC(C)[C@@H](CC[C@@H](C)[C@H]1CC[C@H]2[C@@H]3[C@H](O)C[C@H]4C[C@@H](NCCCNCCCCNCCCN)CC[C@]4(C)[C@H]3CC[C@]12C)OS(=O)(=O)O` [MSI-1436, Trodusquemine], the mode of inhibition result at PTP1B1-321 [1] was “reversible non-competitive inhibitor”. Also, the migration result in the series on MCF10A-NeuNT cells (PTP1B knock-down, reconstituted with PTP1B-L192A/S372P, MSI-1436 1 or 2 μM) is listed as “no longer sensitive”; in the series with MCF10A-NeuNT cells (PTP1B knock-down, reconstituted with wild type PTP1B, MSI-1436 1 or 2 μM), “remained sensitive to inhibition”; with MCF10A-NeuNT cells (absence of doxycycline (endogenous PTP1B)), “attenuated”; with BT-474 cells, “attenuated migration”. Moreover, in series [2], the “phosphorylation of p44/42 MAP kinase” value is “decrease”. Also, the “tyrosine phosphorylation of p62DOK” value in series [2] was “significant increase”. The “retention of 50 kDa band (PTP1B) by compound beads” value in [3] is “PTP1B was cleared from the lysate; also recorded: retained”. Moreover, the FRET entry at CFP-PTP1B1-321-YFP is “did not result in FRET”. The tumor number entry in series [4] (setting [9]) is listed as “marked decrease”. The tumor size entry in series [4] (setting [9]) was “marked decrease”. In addition, the lung metastasis result in series [4] (5 or 10 mg/kg intraperitoneally every third day) is listed as “essentially abrogated”. In addition, in series [5], the “effect of alanine mutations on inhibition by MSI-1436” value was “did not affect”. The “binding to bead-immobilized compound” value on PTP1B1-321 [6] is “bound”. Moreover, in [7], the “nature of effects (cytostatic versus cytotoxic)” value was “primarily cytostatic, rather than cytotoxic”. For the same compound, the proliferation entry in series [7] (cells sensitive to Lapatinib, MSI-1436 2 and 5 μM) is “inhibited proliferation”. Besides, in series [8], the tolerability entry is reported as “well tolerated”. For the same compound, the sensitivity to trypsin entry at PTP1B1-405 is “more trypsin-resistant state”.
